According to ChEMBL document CHEMBL3797186, “Single Residue Substitutions That Confer Voltage-Gated Sodium Ion Channel Subtype Selectivity in the NaV1.7 Inhibitory Peptide GpTx-1” (J Med Chem, 2016):
Positions of bridges follow the written chain, without caps; N, C: chain ends. Residues, ends and D or L forms follow the SMILES beside them.

Tests used:
Assay type in all cases: cell-based
[1] = biological target: T1, Sodium channel protein type 5 subunit alpha (Homo sapiens, UniProt Q14524); test: Inhibition of human Nav1.5 expressed in HEK293 cells assessed as inward peak current by ion-works quattro patch clamp electrophysiology method
T1 sequence (Q14524 whole entry): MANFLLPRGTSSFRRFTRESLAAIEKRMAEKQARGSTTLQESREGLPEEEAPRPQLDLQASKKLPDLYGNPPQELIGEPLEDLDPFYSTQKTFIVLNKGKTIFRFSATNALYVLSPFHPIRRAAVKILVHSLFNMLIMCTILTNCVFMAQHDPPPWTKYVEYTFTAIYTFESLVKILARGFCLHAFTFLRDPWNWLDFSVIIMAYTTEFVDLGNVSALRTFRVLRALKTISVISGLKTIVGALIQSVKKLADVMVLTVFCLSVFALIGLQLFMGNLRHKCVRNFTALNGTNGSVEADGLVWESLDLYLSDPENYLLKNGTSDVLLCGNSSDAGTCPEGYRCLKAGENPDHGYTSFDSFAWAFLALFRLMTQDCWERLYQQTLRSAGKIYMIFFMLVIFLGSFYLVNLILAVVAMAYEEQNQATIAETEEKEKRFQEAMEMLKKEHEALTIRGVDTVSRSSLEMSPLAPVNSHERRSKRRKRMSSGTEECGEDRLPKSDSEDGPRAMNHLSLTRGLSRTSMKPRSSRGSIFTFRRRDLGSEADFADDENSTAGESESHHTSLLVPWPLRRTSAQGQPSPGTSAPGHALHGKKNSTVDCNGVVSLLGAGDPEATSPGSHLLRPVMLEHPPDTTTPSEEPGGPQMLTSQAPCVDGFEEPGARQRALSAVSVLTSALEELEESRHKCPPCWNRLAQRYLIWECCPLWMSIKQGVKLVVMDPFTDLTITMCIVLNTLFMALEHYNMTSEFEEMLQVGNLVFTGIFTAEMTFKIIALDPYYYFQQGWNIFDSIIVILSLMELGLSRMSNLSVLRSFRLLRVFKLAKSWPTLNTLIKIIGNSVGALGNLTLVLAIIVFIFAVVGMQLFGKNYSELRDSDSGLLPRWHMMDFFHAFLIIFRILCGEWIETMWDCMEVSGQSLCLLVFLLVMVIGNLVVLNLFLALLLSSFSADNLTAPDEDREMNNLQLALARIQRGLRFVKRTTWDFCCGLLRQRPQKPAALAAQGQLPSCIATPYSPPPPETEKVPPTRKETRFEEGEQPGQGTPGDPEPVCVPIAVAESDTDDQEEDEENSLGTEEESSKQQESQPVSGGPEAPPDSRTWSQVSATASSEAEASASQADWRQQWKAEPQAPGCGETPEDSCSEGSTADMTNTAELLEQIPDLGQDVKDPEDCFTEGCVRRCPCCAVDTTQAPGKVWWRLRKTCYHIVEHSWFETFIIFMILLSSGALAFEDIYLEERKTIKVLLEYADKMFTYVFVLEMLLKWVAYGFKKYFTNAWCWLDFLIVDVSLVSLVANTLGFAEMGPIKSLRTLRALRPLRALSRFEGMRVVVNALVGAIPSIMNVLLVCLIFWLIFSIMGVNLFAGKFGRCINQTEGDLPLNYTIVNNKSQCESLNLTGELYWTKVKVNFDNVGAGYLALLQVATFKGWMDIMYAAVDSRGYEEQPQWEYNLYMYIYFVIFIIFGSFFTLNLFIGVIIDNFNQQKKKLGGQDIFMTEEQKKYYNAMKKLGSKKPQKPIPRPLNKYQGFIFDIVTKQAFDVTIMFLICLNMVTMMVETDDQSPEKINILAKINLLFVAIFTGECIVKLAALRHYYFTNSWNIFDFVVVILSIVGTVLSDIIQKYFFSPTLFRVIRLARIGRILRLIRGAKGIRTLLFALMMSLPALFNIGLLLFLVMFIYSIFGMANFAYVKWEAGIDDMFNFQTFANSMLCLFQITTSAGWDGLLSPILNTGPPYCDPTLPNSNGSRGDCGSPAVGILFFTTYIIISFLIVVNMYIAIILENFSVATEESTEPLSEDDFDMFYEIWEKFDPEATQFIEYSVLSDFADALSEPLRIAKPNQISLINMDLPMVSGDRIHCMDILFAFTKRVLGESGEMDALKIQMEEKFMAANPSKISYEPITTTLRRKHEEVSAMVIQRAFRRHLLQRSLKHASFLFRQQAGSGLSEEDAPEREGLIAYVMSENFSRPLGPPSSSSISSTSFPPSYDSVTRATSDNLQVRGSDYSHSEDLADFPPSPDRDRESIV
Outline: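 Stable HEK293 line expressing human NaV1.5, recorded by population patch clamp on the IonWorks Quattro.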

[2] = biological target: T1, Sodium channel protein type 5 subunit alpha; test: Inhibition of human Nav1.5 expressed in HEK293 cells by whole cell patch clamp electrophysiology method
Outline: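 Stable HEK293 line expressing human NaV1.5, recorded on the PatchXpress 7000A. Percent inhibition versus concentration was pooled from at least 10 cells, with two to three points per concentration. The pooled set was fitted with a four-parameter Hill equation to give a single IC50 curve.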

[3] = biological target: Sodium channel protein type 9 subunit alpha (Homo sapiens, UniProt Q15858); test: Inhibition of human Nav1.7 expressed in HEK293 cells assessed as inward peak current by ion-works quattro patch clamp electrophysiology method
Chain of Sodium channel protein type 9 subunit alpha (Q15858 whole entry): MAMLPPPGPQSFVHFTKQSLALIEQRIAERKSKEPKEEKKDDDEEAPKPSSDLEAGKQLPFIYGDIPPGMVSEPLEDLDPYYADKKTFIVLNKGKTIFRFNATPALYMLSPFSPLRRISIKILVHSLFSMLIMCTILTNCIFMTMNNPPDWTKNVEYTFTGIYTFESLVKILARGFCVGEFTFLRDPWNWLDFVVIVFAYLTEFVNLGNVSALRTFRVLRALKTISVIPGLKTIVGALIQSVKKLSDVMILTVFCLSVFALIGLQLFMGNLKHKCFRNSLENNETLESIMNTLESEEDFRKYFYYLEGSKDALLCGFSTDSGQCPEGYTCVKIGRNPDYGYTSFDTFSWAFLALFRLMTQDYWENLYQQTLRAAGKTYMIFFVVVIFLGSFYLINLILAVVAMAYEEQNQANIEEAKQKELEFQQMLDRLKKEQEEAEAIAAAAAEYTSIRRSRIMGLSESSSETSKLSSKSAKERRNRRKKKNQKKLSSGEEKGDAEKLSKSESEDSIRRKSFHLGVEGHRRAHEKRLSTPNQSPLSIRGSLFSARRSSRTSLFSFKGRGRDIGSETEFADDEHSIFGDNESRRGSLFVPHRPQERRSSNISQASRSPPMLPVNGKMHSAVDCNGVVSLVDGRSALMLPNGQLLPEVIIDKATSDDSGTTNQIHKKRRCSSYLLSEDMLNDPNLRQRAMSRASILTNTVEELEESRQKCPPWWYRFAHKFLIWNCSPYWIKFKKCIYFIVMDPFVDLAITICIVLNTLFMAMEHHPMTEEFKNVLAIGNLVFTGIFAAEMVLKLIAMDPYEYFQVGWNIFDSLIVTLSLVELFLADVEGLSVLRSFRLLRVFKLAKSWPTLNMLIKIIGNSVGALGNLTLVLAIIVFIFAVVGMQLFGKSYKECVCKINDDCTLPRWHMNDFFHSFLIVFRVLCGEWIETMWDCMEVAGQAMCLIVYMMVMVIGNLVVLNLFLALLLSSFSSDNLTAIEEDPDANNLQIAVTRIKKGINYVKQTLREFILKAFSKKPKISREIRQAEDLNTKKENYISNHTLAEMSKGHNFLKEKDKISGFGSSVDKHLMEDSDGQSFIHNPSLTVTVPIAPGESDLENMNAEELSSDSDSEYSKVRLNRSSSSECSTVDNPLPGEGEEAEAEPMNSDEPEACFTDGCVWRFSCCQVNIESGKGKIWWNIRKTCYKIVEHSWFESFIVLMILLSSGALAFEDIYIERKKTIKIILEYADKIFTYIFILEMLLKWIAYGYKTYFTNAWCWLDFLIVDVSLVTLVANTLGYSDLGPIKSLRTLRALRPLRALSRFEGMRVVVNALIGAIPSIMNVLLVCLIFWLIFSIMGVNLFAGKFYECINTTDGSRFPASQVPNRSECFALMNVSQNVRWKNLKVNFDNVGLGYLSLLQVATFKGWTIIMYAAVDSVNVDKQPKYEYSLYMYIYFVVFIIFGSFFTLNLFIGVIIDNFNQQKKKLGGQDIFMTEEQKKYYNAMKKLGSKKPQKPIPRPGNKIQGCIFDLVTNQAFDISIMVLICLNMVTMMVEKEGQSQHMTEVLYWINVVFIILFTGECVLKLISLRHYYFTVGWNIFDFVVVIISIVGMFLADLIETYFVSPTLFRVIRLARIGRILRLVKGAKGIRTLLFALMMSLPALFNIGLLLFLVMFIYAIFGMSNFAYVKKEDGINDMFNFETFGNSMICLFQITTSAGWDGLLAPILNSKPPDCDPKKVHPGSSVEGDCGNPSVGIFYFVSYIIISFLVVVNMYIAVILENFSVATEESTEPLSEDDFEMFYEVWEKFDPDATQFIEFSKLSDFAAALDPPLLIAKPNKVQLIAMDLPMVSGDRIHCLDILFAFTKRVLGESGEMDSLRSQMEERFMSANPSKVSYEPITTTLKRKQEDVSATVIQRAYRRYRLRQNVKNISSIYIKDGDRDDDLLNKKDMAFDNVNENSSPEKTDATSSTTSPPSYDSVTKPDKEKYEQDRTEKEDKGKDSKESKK

Compound CC[C@H](C)[C@@H]1NC(=O)[C@@H]2CSSC[C@@H]3NC(=O)[C@H](C(C)C)NC(=O)[C@H](CC(C)C)NC(=O)[C@H](CC(N)=O)NC(=O)[C@@H]4CCCN4C(=O)[C@H](CCCNC(=N)N)NC(=O)[C@H](CSSC[C@H](NC(=O)[C@H](CC(=O)O)NC(C)=O)C(=O)N[C@@H](CC(C)C)C(=O)NCC(=O)N[C@@H](Cc4ccccc4)C(=O)N[C@@H](CCSC)C(=O)N[C@@H](CCCNC(=N)N)C(=O)N[C@@H](CCCCN)C(=O)N2)NC(=O)[C@H](CSSC[C@@H](C(=O)N[C@@H](CCCCN)C(=O)N[C@@H](Cc2ccc(O)cc2)C(=O)N[C@H](C(=O)N[C@@H](Cc2ccccc2)C(N)=O)C(C)C)NC(=O)[C@H](Cc2c[nH]c4ccccc24)NC(=O)[C@H](CCCCN)NC(=O)[C@H](Cc2cnc[nH]2)NC(=O)[C@H]([C@@H](C)O)NC(=O)[C@H](CCCNC(=N)N)NC(=O)[C@H](CO)NC3=O)NC(=O)[C@H](CCCCN)NC(=O)[C@H](CC(=O)O)NC(=O)[C@H](CC(N)=O)NC(=O)[C@H](CC(=O)O)NC(=O)[C@@H]2CCCN2C1=O has an IC50 [1] of over 5000 nM and an IC50 [2] of over 10000 nM.

For CC[C@H](C)[C@@H]1NC(=O)[C@@H]2CSSC[C@@H]3NC(=O)[C@H](C(C)C)NC(=O)[C@H](Cc4c[nH]c5ccccc45)NC(=O)[C@H](CC(N)=O)NC(=O)[C@@H]4CCCN4C(=O)[C@H](CCCNC(=N)N)NC(=O)[C@H](CSSC[C@H](NC(=O)[C@@H](N)CC(=O)O)C(=O)N[C@@H](CC(C)C)C(=O)NCC(=O)N[C@@H](Cc4ccccc4)C(=O)N[C@@H](CCSC)C(=O)N[C@@H](CCCNC(=N)N)C(=O)N[C@@H](CCCCN)C(=O)N2)NC(=O)[C@H](CSSC[C@@H](C(=O)N[C@@H](CCCCN)C(=O)N[C@@H](Cc2ccc(O)cc2)C(=O)N[C@H](C(=O)N[C@@H](Cc2ccccc2)C(N)=O)C(C)C)NC(=O)[C@H](Cc2c[nH]c4ccccc24)NC(=O)[C@H](CCCCN)NC(=O)[C@H](Cc2cnc[nH]2)NC(=O)[C@H]([C@@H](C)O)NC(=O)[C@H](CCCNC(=N)N)NC(=O)[C@H](CO)NC3=O)NC(=O)[C@H](CCCCN)NC(=O)[C@H](CC(=O)O)NC(=O)[C@H](CC(N)=O)NC(=O)[C@H](CC(=O)O)NC(=O)[C@@H]2CCCN2C1=O (H-DCLGFMRKCIPDNDKCCRPNWVCSRTHKWCKYVF-NH2; disulfide 2-17, 9-23, 16-30), the IC50 [3] was 110 nM and the IC50 [1] was over 5000 nM.

For CC[C@H](C)[C@@H]1NC(=O)[C@@H]2CSSC[C@@H]3NC(=O)[C@H](C(C)C)NC(=O)[C@H](CC(C)C)NC(=O)[C@H](CC(N)=O)NC(=O)[C@@H]4CCCN4C(=O)[C@H](CCCNC(=N)N)NC(=O)[C@H](CSSC[C@H](NC(=O)[C@@H](N)CC(=O)O)C(=O)N[C@@H](CC(C)C)C(=O)NCC(=O)N[C@@H](CCC(=O)O)C(=O)N[C@@H](CCSC)C(=O)N[C@@H](CCCNC(=N)N)C(=O)N[C@@H](CCCCN)C(=O)N2)NC(=O)[C@H](CSSC[C@@H](C(=O)N[C@@H](CCCCN)C(=O)N[C@@H](Cc2ccc(O)cc2)C(=O)N[C@H](C(=O)N[C@@H](Cc2ccccc2)C(N)=O)C(C)C)NC(=O)[C@H](Cc2c[nH]c4ccccc24)NC(=O)[C@H](CCCCN)NC(=O)[C@H](Cc2cnc[nH]2)NC(=O)[C@H]([C@@H](C)O)NC(=O)[C@H](CCCNC(=N)N)NC(=O)[C@H](CO)NC3=O)NC(=O)[C@H](CCCCN)NC(=O)[C@H](CC(=O)O)NC(=O)[C@H](CC(N)=O)NC(=O)[C@H](CC(=O)O)NC(=O)[C@@H]2CCCN2C1=O (H-DCLGEMRKCIPDNDKCCRPNLVCSRTHKWCKYVF-NH2; disulfide 2-17, 9-23, 16-30), the IC50 [3] was over 5000 nM and the IC50 [1] was over 5000 nM.

For CC[C@H](C)[C@@H]1NC(=O)[C@@H]2CSSC[C@@H]3NC(=O)[C@H](C(C)C)NC(=O)[C@H](CC(C)C)NC(=O)[C@H](CC(N)=O)NC(=O)[C@@H]4CCCN4C(=O)[C@H](CCCNC(=N)N)NC(=O)[C@H](CSSC[C@H](NC(=O)[C@@H](N)CC(=O)O)C(=O)N[C@@H](CC(C)C)C(=O)NCC(=O)N[C@@H](Cc4ccccc4)C(=O)N[C@@H](CCSC)C(=O)N[C@@H](CCCNC(=N)N)C(=O)N[C@@H](CCCCN)C(=O)N2)NC(=O)[C@H](CSSC[C@@H](C(=O)N[C@@H](CCCCN)C(=O)N[C@@H](Cc2ccc(O)cc2)C(=O)N[C@H](C(=O)N[C@@H](Cc2ccccc2)C(N)=O)C(C)C)NC(=O)[C@H](Cc2c[nH]c4ccccc24)NC(=O)[C@H](CCCCN)NC(=O)[C@H](CCCNC(=N)N)NC(=O)[C@H]([C@@H](C)O)NC(=O)[C@H](CCCNC(=N)N)NC(=O)[C@H](CO)NC3=O)NC(=O)[C@H](CCCCN)NC(=O)[C@H](CC(=O)O)NC(=O)[C@H](CC(N)=O)NC(=O)[C@H](CC(=O)O)NC(=O)[C@@H]2CCCN2C1=O (H-DCLGFMRKCIPDNDKCCRPNLVCSRTRKWCKYVF-NH2; disulfide 2-17, 9-23, 16-30), the IC50 [3] was 450 nM and the IC50 [1] was over 5000 nM.

For CC[C@H](C)[C@@H]1NC(=O)[C@@H]2CSSC[C@@H]3NC(=O)[C@H](C(C)C)NC(=O)[C@H](CC(C)C)NC(=O)[C@H](CC(N)=O)NC(=O)[C@@H]4CCCN4C(=O)[C@H](CCCNC(=N)N)NC(=O)[C@H](CSSC[C@H](NC(=O)[C@@H](N)CC(=O)O)C(=O)N[C@@H](CC(C)C)C(=O)NCC(=O)N[C@@H](Cc4ccccc4)C(=O)N[C@@H](CCSC)C(=O)N[C@@H](CCCNC(=N)N)C(=O)N[C@@H](CCCCN)C(=O)N2)NC(=O)[C@H](CSSC[C@@H](C(=O)N[C@@H](CCCCN)C(=O)N[C@@H](Cc2ccc(O)cc2)C(=O)N[C@H](C(=O)N[C@@H](Cc2ccccc2)C(N)=O)C(C)C)NC(=O)[C@H](Cc2c[nH]c4ccccc24)NC(=O)[C@H](CCCCN)NC(=O)[C@H](Cc2cnc[nH]2)NC(=O)[C@H]([C@@H](C)O)NC(=O)[C@H](CCCNC(=N)N)NC(=O)[C@H](CO)NC3=O)NC(=O)[C@H](CCCCN)NC(=O)[C@H](CC(=O)O)NC(=O)[C@H](CC(N)=O)NC(=O)[C@H](Cc2c[nH]c3ccccc23)NC(=O)[C@@H]2CCCN2C1=O (H-DCLGFMRKCIPWNDKCCRPNLVCSRTHKWCKYVF-NH2; disulfide 2-17, 9-23, 16-30), the IC50 [3] was 60 nM and the IC50 [1] was over 5000 nM.

For CC[C@H](C)[C@@H]1NC(=O)[C@H]2CSSC[C@H]3NC(=O)[C@H](C(C)C)NC(=O)[C@H](CC(C)C)NC(=O)[C@H](CC(N)=O)NC(=O)[C@@H]4CCCN4C(=O)[C@H](CCCNC(=N)N)NC(=O)[C@H](CSSC[C@H](NC(=O)[C@@H](N)CC(=O)O)C(=O)N[C@@H](CC(C)C)C(=O)NCC(=O)N[C@@H](Cc4ccccc4)C(=O)N[C@@H](CCSC)C(=O)N[C@@H](CCCNC(=N)N)C(=O)N[C@@H](CCCCN)C(=O)N2)NC(=O)[C@@H](CSSC[C@@H](C(=O)N[C@@H](CCCCN)C(=O)N[C@@H](Cc2ccc(O)cc2)C(=O)N[C@H](C(=O)N[C@@H](Cc2ccccc2)C(N)=O)C(C)C)NC(=O)[C@H](Cc2c[nH]c4ccccc24)NC(=O)[C@H](C)NC(=O)[C@H](Cc2cnc[nH]2)NC(=O)[C@H]([C@@H](C)O)NC(=O)[C@H](CCCNC(=N)N)NC(=O)[C@H](CO)NC3=O)NC(=O)[C@H](CCCCN)NC(=O)[C@H](CC(=O)O)NC(=O)[C@H](CC(N)=O)NC(=O)[C@H](CC(=O)O)NC(=O)[C@@H]2CCCN2C1=O, the IC50 [3] was 470 nM and the IC50 [1] was over 5000 nM.
